Data as given in ChEMBL document CHEMBL2385052, “Identification of the fused bicyclic 4-amino-2-phenylpyrimidine derivatives as novel and potent PDE4 inhibitors” (Bioorg Med Chem Lett, 2013).
Calls of active or inactive are those of the source. The calls are words filed in the database; no cut-off is given here.

Key:
[1] = target: T1, 3',5'-cyclic-AMP phosphodiesterase 4B (Homo sapiens, UniProt Q07343); experiment: Inhibition of human recombinant PDE4B (152 to 564 amino acids) using cAMP as substrate after 30 mins by plate reader analysis
T1 sequence (Q07343 whole entry, the tested form may be a part): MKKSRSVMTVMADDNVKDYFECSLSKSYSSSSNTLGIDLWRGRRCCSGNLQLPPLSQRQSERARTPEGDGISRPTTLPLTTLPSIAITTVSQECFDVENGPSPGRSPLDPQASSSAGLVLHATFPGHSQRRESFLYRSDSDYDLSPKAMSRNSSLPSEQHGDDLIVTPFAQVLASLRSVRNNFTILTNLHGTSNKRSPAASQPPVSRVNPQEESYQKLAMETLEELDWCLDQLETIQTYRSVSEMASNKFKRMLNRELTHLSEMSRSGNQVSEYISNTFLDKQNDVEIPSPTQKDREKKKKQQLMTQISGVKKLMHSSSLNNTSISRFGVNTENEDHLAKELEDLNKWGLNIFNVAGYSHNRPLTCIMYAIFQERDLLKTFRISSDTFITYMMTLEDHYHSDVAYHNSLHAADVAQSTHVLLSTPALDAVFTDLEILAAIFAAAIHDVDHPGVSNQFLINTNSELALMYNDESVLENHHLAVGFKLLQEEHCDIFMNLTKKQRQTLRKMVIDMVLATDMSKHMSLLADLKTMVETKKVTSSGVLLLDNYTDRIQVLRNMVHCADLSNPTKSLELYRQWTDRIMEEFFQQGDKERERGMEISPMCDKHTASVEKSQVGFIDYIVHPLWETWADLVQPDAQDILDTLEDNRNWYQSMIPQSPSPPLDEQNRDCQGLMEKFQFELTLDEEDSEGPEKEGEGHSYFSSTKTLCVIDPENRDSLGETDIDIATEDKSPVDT

Mus musculus = experiment: Antiinflammatory activity in ip dosed BALB/c mouse assessed as inhibition of LPS-induced pulmonary neutrophilia administered 30 mins prior to LPS challenge measured after 4 to 5 hrs; format: functional; conditions: for ED50: read-out: ID50 (the source's name)
[2] = Antiinflammatory activity in Balb/c mouse splenocytes assessed as LPS-induced TNF-alpha production after 18 to 24 hrs by AlphaLISA; format: functional, cell-based; conditions: Splenocyte
[3] = Permeability of the compound at pH 7.4 after 4 hrs by PAMPA; format: ADME; conditions: read-out: permeability
Outline: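 Passive membrane permeability was measured by PAMPA at pH 7.4. The effective permeability coefficient Pe is reported in 10^-6 cm/sec.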

[4] = Octanol-phosphate buffer partition coefficient, log D of the compound at pH 7.4 after 12 hrs by shake flask method; format: physicochemical
[5] = target: T1, 3',5'-cyclic-AMP phosphodiesterase 4B; experiment: Inhibition of human recombinant PDE4B (152 to 564) using cAMP as substrate at 10 uM after 30 mins by plate reader analysis

Row | SMILES | IC50 [1] [µM] | IC50 [2] [µM] | other results
1 | CC(C)(C)CNC(=O)Cc1ccc(Nc2nc(-c3ccccc3)nc3c2S(=O)(=O)CCC3)cc1 | 0.0047 | 0.0008 | Activity (Mus musculus): inactive
2 | O=C(O)Cc1ccc(Nc2nc(-c3ccccc3)nc3c2S(=O)(=O)CC3)cc1 | 0.28 | > 10 | –
3 | O=C(O)Cc1ccc(Nc2nc(-c3ccccc3)nc3ccccc23)cc1 | 0.48 | – | –
4 | CCCNC(=O)Cc1ccc(Nc2nc(-c3ccccc3)nc3c2S(=O)(=O)CCC3)cc1 | 0.0075 | 0.0098 | ED50 (Mus musculus): 18 mg/kg
5 | O=C(O)Cc1ccc(Nc2nc(-c3ccccc3)nc3c2CCC3)cc1 | 0.61 | – | –
6 | CNC(=O)Cc1ccc(Nc2nc(-c3ccccc3)nc3c2S(=O)(=O)CCC3)cc1 | 0.027 | 0.035 | –
7 | O=C(O)Cc1ccc(Nc2nc(-c3ccccc3)nc3c2SCCC3)cc1 | 0.029 | 0.09 | Papp at 4 h [3]: 15.5 ×10⁻⁶ cm/s; logD at 12 h [4]: 1.4
8 | O=C(O)Cc1ccc(Nc2nc(-c3ccccc3)nc3sccc23)cc1 | 0.23 | – | –
9 | CN(C)C(=O)Cc1ccc(Nc2nc(-c3ccccc3)nc3c2S(=O)(=O)CCC3)cc1 | 0.033 | 0.017 | –
10 | O=C(Cc1ccc(Nc2nc(-c3ccccc3)nc3c2S(=O)(=O)CCC3)cc1)Nc1ccccc1 | 0.043 | 0.018 | –
11 | CCCCNC(=O)Cc1ccc(Nc2nc(-c3ccccc3)nc3c2S(=O)(=O)CCC3)cc1 | 0.022 | 0.013 | ED50 (Mus musculus): 23 mg/kg
12 | CC(C)CNC(=O)Cc1ccc(Nc2nc(-c3ccccc3)nc3c2S(=O)(=O)CCC3)cc1 | 0.0066 | 0.0047 | –
13 | NC(=O)Cc1ccc(Nc2nc(-c3ccccc3)nc3c2S(=O)(=O)CCC3)cc1 | 0.016 | 0.0085 | Papp at 4 h [3]: > 50 ×10⁻⁶ cm/s; logD at 12 h [4]: 2.9
14 | O=C(O)Cc1ccc(Nc2nc(-c3ccccc3)nc3c2CSC3)cc1 | 0.029 | 0.22 | Papp at 4 h [3]: 13.3 ×10⁻⁶ cm/s; logD at 12 h [4]: 1.3
15 | O=C(O)Cc1ccc(Nc2nc(-c3ccccc3)nc3ncccc23)cc1 | – | – | inhibition [5]: 14%
16 | O=C(O)Cc1ccc(Nc2nc(-c3ccccc3)nc3c2CCCCC3)cc1 | – | – | inhibition [5]: 35%
17 | O=C(O)Cc1ccc(Nc2nc(-c3ccccc3)nc3c2COC3)cc1 | 2.2 | – | –
18 | CC(C)(C)NC(=O)Cc1ccc(Nc2nc(-c3ccccc3)nc3c2S(=O)(=O)CCC3)cc1 | 0.011 | 0.0085 | –
19 | O=C(Nc1c(Cl)cncc1Cl)c1ccc(OC(F)F)c(OCC2CC2)c1 [ROFLUMILAST] | – | 0.0012 | –
20 | O=C(O)Cc1ccc(Nc2nc(-c3ccccc3)nc3c2CCCC3)cc1 | 0.43 | – | –

Continued, in another order:

Row | IC50 [1] [µM] | IC50 [2] [µM] | SMILES | other results
21 | 2.5 | – | O=C(O)Cc1cccc(Nc2nc(-c3ccccc3)nc3c2CS(=O)(=O)C3)c1 | –
22 | 0.028 | > 10 | O=C(O)Cc1ccc(Nc2nc(-c3ccccc3)nc3c2CCS(=O)(=O)C3)cc1 | Papp at 4 h [3]: < 2 ×10⁻⁶ cm/s; logD at 12 h [4]: -0.45
23 | 5 | – | O=C(O)CN1CCN(c2nc(-c3ccccc3)nc3c2CS(=O)(=O)C3)CC1 | –
24 | 0.8 | – | O=C(O)CCc1ccc(Nc2nc(-c3ccccc3)nc3c2CS(=O)(=O)C3)cc1 | –
25 | 7.9 | – | O=C(O)Cc1ccc(Nc2nc(-c3ccccc3)nc3c2CS(=O)(=O)CC3)cc1 | –
26 | 0.15 | – | O=C(O)CC1CCN(c2nc(-c3ccccc3)nc3c2CSC3)CC1 | –
27 | 0.19 | – | O=C(O)CC1CCN(c2nc(-c3ccccc3)nc3c2CS(=O)(=O)C3)CC1 | –
28 | 3 | – | O=C(O)CN1CCC(Nc2nc(-c3ccccc3)nc3c2CS(=O)(=O)C3)CC1 | –
29 | 0.14 | 0.97 | O=C(O)Cc1ccc(Nc2nc(-c3ccccc3)nc3c2CS(=O)(=O)C3)cc1 | Papp at 4 h [3]: < 2 ×10⁻⁶ cm/s; logD at 12 h [4]: 0.016
30 | 0.025 | 0.39 | O=C(O)Cc1ccc(Nc2nc(-c3ccccc3)nc3c2S(=O)(=O)CCC3)cc1 | Papp at 4 h [3]: 5.8 ×10⁻⁶ cm/s; logD at 12 h [4]: 0.43
